Measured values taken from ChEMBL document CHEMBL1138555, “N-acylated and N,N'-diacylated imidazolidine-2-thione derivatives and N,N'-diacylated tetrahydropyrimidine-2(1H)-thione analogues: synthesis and antiproliferative activity” (Eur J Med Chem, 2009).

Key:
[1] = test system: MT4; assay: Antiproliferative activity against human MT4 cells assessed as reduction of growth by MTT assay; type: functional, cell-based
Method in brief: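 MT-4 lymphoblastoid T cells (ATCC) in RPMI 1640 with 10% FCS, penicillin/streptomycin, checked for mycoplasma. 1 × 10⁴ mock-infected cells per well with serial dilutions from a 100 mM DMSO stock. Incubated 4 days at 37 °C, viable cells counted by MTT. IC50 versus untreated controls by linear regression. Mean of three separate experiments.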

[2] = test system: HL-60(TB); assay: Growth inhibition of human HL-60(TB) cells after 48 hrs by sulforhodamine B assay; type: functional; conditions: HL-60, 48 h
Method in brief: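 NCI 60-cell-line screen protocol: cells exposed to compound at five 10-fold dilutions from 10^-4 to 10^-8 M for the last 48 h of a 72 h incubation. Sulforhodamine B protein assay estimated viability/growth. GI50 (50% growth inhibition) derived; where not reached or exceeded, reported as greater or less than the highest or lowest concentration tested.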

[3] = test system: K562; assay: Growth inhibition of human K562 cells after 48 hrs by sulforhodamine B assay; type: functional; conditions: K562, 48 h
Method in brief: (§1)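 NCI screen panel. Five 10-fold concentrations from 10^-4 to 10^-8 M. Exposure for the last 48 h of a 72 h incubation. Growth estimated by sulforhodamine B protein assay. GI50 is the concentration giving 50% growth inhibition. Where that level was not reached or was exceeded, the value is given as above or below the highest or lowest concentration tested.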

[4] = test system: MOLT-4; assay: Growth inhibition of human MOLT4 cells after 48 hrs by sulforhodamine B assay; type: functional; conditions: MOLT-4, 48 h; method in brief: as §1
[5] = Growth inhibition of human […] cells after 48 hrs by sulforhodamine B assay; type: functional; method in brief: as §1
[6] = test system: SR; assay: Growth inhibition of human SR cells after 48 hrs by sulforhodamine B assay; type: functional
Method in brief: (§2)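 NCI in vitro panel screen. Compounds tested at five 10-fold dilutions, 10^-4 to 10^-8 M. Cells in 96-well plates were exposed for the last 48 h of a 72 h incubation. Viability/growth was read by sulforhodamine B protein assay. GI50 is the concentration giving 50% growth inhibition. Values beyond the tested range are reported as greater or less than the maximum or minimum concentration.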

[7] = test system: A549; assay: Growth inhibition of human A549 cells after 48 hrs by sulforhodamine B assay; type: functional; conditions: A549, 48 h; method in brief: as §1
[8] = test system: EKVX; assay: Growth inhibition of human EKVX cells after 48 hrs by sulforhodamine B assay; type: functional; method in brief: as §1
[9] = test system: HOP-62; assay: Growth inhibition of human HOP62 cells after 48 hrs by sulforhodamine B assay; type: functional; conditions: HOP-62, 48 h; method in brief: as §1
[10] = test system: HOP-92; assay: Growth inhibition of human HOP92 cells after 48 hrs by sulforhodamine B assay; type: functional; conditions: HOP-92, 48 h; method in brief: as §1
[11] = test system: NCI-H23; assay: Growth inhibition of human NCI-H23 cells after 48 hrs by sulforhodamine B assay; type: functional; conditions: NCI-H23, 48 h; method in brief: as §1
[12] = test system: NCI-H322M; assay: Growth inhibition of human NCI-H322M cells after 48 hrs by sulforhodamine B assay; type: functional; method in brief: as §1
[13] = test system: NCI-H460; assay: Growth inhibition of human NCI-H460 cells after 48 hrs by sulforhodamine B assay; type: functional; conditions: NCI-H460, 48 h; method in brief: as §1
[14] = test system: COLO 205; assay: Growth inhibition of human COLO205 cells after 48 hrs by sulforhodamine B assay; type: functional; conditions: COLO 205, 48 h; method in brief: as §1
[15] = test system: HCT-116; assay: Growth inhibition of human HCT116 cells after 48 hrs by sulforhodamine B assay; type: functional; conditions: HCT-116, 48 h; method in brief: as §1
[16] = test system: HCT-15; assay: Growth inhibition of human HCT15 cells after 48 hrs by sulforhodamine B assay; type: functional; conditions: HCT-15, 48 h; method in brief: as §1
[17] = test system: HT-29; assay: Growth inhibition of human HT-29 cells after 48 hrs by sulforhodamine B assay; type: functional; conditions: HT-29, 48 h; method in brief: as §1
[18] = test system: KM12; assay: Growth inhibition of human KM12 cells after 48 hrs by sulforhodamine B assay; type: functional; conditions: KM12, 48 h; method in brief: as §1
[19] = test system: SW-620; assay: Growth inhibition of human SW620 cells after 48 hrs by sulforhodamine B assay; type: functional; conditions: SW-620, 48 h; method in brief: as §2
[20] = test system: SF-268; assay: Growth inhibition of human SF268 cells after 48 hrs by sulforhodamine B assay; type: functional; conditions: SF-268, 48 h; method in brief: as §1
[21] = test system: SF-295; assay: Growth inhibition of human SF295 cells after 48 hrs by sulforhodamine B assay; type: functional; conditions: SF-295, 48 h; method in brief: as §1
[22] = test system: SNB-19; assay: Growth inhibition of human SNB19 cells after 48 hrs by sulforhodamine B assay; type: functional; conditions: SNB-19, 48 h; method in brief: as §2
[23] = test system: SNB-75; assay: Growth inhibition of human SNB75 cells after 48 hrs by sulforhodamine B assay; type: functional; conditions: SNB-75, 48 h; method in brief: as §2
[24] = test system: U-251; assay: Growth inhibition of human U251 cells after 48 hrs by sulforhodamine B assay; type: functional; conditions: U-251, 48 h; method in brief: as §2
[25] = test system: LOX IMVI; assay: Growth inhibition of human LOXIMVI cells after 48 hrs by sulforhodamine B assay; type: functional; method in brief: as §1
[26] = test system: Malme-3M; assay: Growth inhibition of human MALME-3M cells after 48 hrs by sulforhodamine B assay; type: functional; method in brief: as §1
[27] = test system: M14; assay: Growth inhibition of human M14 cells after 48 hrs by sulforhodamine B assay; type: functional; conditions: M14, 48 h; method in brief: as §1
[28] = test system: SK-MEL-2; assay: Growth inhibition of human SK-MEL-2 cells after 48 hrs by sulforhodamine B assay; type: functional; conditions: SK-MEL-2, 48 h; method in brief: as §1
[29] = test system: SK-MEL-28; assay: Growth inhibition of human SK-MEL-28 cells after 48 hrs by sulforhodamine B assay; type: functional; conditions: SK-MEL-28, 48 h; method in brief: as §1
[30] = test system: SK-MEL-5; assay: Growth inhibition of human SK-MEL-5 cells after 48 hrs by sulforhodamine B assay; type: functional; conditions: SK-MEL-5, 48 h; method in brief: as §1
[31] = test system: UACC-257; assay: Growth inhibition of human UACC257 cells after 48 hrs by sulforhodamine B assay; type: functional; conditions: UACC-257, 48 h; method in brief: as §2
[32] = test system: UACC-62; assay: Growth inhibition of human UACC62 cells after 48 hrs by sulforhodamine B assay; type: functional; conditions: UACC-62, 48 h; method in brief: as §2
[33] = test system: IGROV-1; assay: Growth inhibition of human IGROV1 cells after 48 hrs by sulforhodamine B assay; type: functional; conditions: IGROV-1, 48 h; method in brief: as §1
[34] = test system: OVCAR-3; assay: Growth inhibition of human OVCAR-3 cells after 48 hrs by sulforhodamine B assay; type: functional; conditions: OVCAR-3, 48 h; method in brief: as §1
[35] = test system: OVCAR-4; assay: Growth inhibition of human OVCAR4 cells after 48 hrs by sulforhodamine B assay; type: functional; conditions: OVCAR-4, 48 h; method in brief: as §1
[36] = test system: OVCAR-8; assay: Growth inhibition of human OVCAR8 cells after 48 hrs by sulforhodamine B assay; type: functional; conditions: OVCAR-8, 48 h; method in brief: as §1
[37] = test system: SK-OV-3; assay: Growth inhibition of human SKOV3 cells after 48 hrs by sulforhodamine B assay; type: functional; conditions: SK-OV-3, 48 h; method in brief: as §1
[38] = test system: 786-0; assay: Growth inhibition of human 786-0 cells after 48 hrs by sulforhodamine B assay; type: functional; conditions: 786-0, 48 h; method in brief: as §1
[39] = test system: ACHN; assay: Growth inhibition of human ACHN cells after 48 hrs by sulforhodamine B assay; type: functional; method in brief: as §1
[40] = test system: CAKI-1; assay: Growth inhibition of human Caki1 cells after 48 hrs by sulforhodamine B assay; type: functional; conditions: CAKI-1, 48 h; method in brief: as §1
[41] = test system: RXF 393; assay: Growth inhibition of human RXF393 cells after 48 hrs by sulforhodamine B assay; type: functional; conditions: RXF 393, 48 h; method in brief: as §1
[42] = test system: SN12C; assay: Growth inhibition of human SN12C cells after 48 hrs by sulforhodamine B assay; type: functional; method in brief: as §2
[43] = test system: TK-10; assay: Growth inhibition of human TK10 cells after 48 hrs by sulforhodamine B assay; type: functional; conditions: TK-10, 48 h; method in brief: as §2
[44] = test system: UO-31; assay: Growth inhibition of human UO31 cells after 48 hrs by sulforhodamine B assay; type: functional; conditions: UO-31, 48 h; method in brief: as §2
[45] = test system: PC-3; assay: Growth inhibition of human PC3 cells after 48 hrs by sulforhodamine B assay; type: functional; conditions: PC-3, 48 h; method in brief: as §1
[46] = test system: NCI/ADR-RES; assay: Growth inhibition of human NCI/ADR-RES cells after 48 hrs by sulforhodamine B assay; type: functional; method in brief: as §1
[47] = test system: MDA-MB-231; assay: Growth inhibition of human MDA-MB-231 cells after 48 hrs by sulforhodamine B assay; type: functional; conditions: MDA-MB-231, 48 h; method in brief: as §1
[48] = test system: MDA-MB-435; assay: Growth inhibition of human MDA-MB-435 cells after 48 hrs by sulforhodamine B assay; type: functional; conditions: MDA-MB-435, 48 h; method in brief: as §1
[49] = test system: BT-549; assay: Growth inhibition of human BT549 cells after 48 hrs by sulforhodamine B assay; type: functional; conditions: BT-549, 48 h; method in brief: as §1
[50] = test system: T47D; assay: Growth inhibition of human T47D cells after 48 hrs by sulforhodamine B assay; type: functional; method in brief: as §2

For `CC(=O)C(=CN1CCN(C(=O)c2ccco2)C1=S)C(C)=O`, the IC50 [1] was 4 µM, the GI50 [2] was 5.8 µM and the GI50 [3] was 38.4 µM. For the same compound, the GI50 [4] was 8.2 µM, the GI50 [5] was 2700 nM and the GI50 [6] was 2300 nM. For the same compound, the GI50 [7] was 11.2 µM, the GI50 [8] was 11.2 µM and the GI50 [9] was 22 µM. For the same compound, the GI50 [10] was 11.7 µM, the GI50 [11] was 16.4 µM and the GI50 [12] was 4.7 µM. For the same compound, the GI50 [13] was 1500 nM, the GI50 [14] was 23.4 µM and the GI50 [15] was 4.1 µM. It also gave a GI50 [16] of 2200 nM, a GI50 [17] of 17.1 µM and a GI50 [18] of 2800 nM. For the same compound, the GI50 [19] was 14.6 µM, the GI50 [20] was 2600 nM and the GI50 [21] was 21.7 µM. The GI50 [22] was 30.1 µM, the GI50 [23] was 9 µM and the GI50 [24] was 4.8 µM. For the same compound, the GI50 [25] was 2100 nM, the GI50 [26] was 20.7 µM and the GI50 [27] was 4 µM. The GI50 [28] was 3.3 µM, the GI50 [29] was 3.9 µM and the GI50 [30] was 16.6 µM. It also gave a GI50 [31] of 2500 nM, a GI50 [32] of 5.5 µM and a GI50 [33] of 3.6 µM. For the same compound, the GI50 [34] was 11.4 µM, the GI50 [35] was 10.6 µM and the GI50 [36] was 8.2 µM. The GI50 [37] was 20 µM, the GI50 [38] was 5.3 µM and the GI50 [39] was 2900 nM. It also gave a GI50 [40] of 5.2 µM, a GI50 [41] of 1800 nM and a GI50 [42] of 2600 nM. It also gave a GI50 [43] of 4.2 µM, a GI50 [44] of 2900 nM and a GI50 [45] of 4.8 µM. For the same compound, the GI50 [46] was 23.2 µM, the GI50 [47] was 2600 nM and the GI50 [48] was 12.6 µM. For the same compound, the GI50 [49] was 14 µM and the GI50 [50] was 3.7 µM.
